The values that follow come from ChEMBL document CHEMBL4017487, “Design and Synthesis of γ- and δ-Lactam M1 Positive Allosteric Modulators (PAMs): Convulsion and Cholinergic Toxicity of an M1-Selective PAM with Weak Agonist Activity” (J Med Chem, 2017).

A short description of data set [1]: Oral bioavailability in rat at 2 mg/kg administered as single dose. The format is ADME, organism-based. The conditions noted are these: in vivo.
The nature of data set [2]: (§1) Agonist activity at muscarinic acetylcholine receptor M1 in Hartley guinea pig ileum longitudinal muscle myenteric plexus assessed as tissue contraction after 10 mins. The conditions noted are these: Cavia porcellus.
The species named for another data set is Cavia porcellus. The data set is described as §1.
Data set [3] is described as follows: Selectivity ratio of EC50 for human muscarinic acetylcholine receptor M4 expressed in CHO cells to EC50 for human muscarinic acetylcholine receptor M1 expressed in CHO cells. The format is ADME, cell-based.
Data set [4] relates to Rattus norvegicus. The data set can be described thus: Toxicity in rat assessed as unbound brain concentration at 45 mg/kg, po administered as single dose. As to conditions: in vivo. The format is organism-based.
The subject of a further data set is Plasma. The data set can be described thus: Unbound plasma concentration in amphetamine-induced hyperlocomotion C57BL/6 mouse at 1 mg/kg, sc measured after 1 hr by LC-MS/MS analysis. The format is ADME, organism-based. The conditions noted are these: in vivo. A digest of the protocol:
(§2)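 Satellite group of C57BL/6 mice from the amphetamine-stimulated locomotor study, N = 2/dose at 0.32, 1 and 3.2 mg/kg. Dosed sc as a solution in 10/90 Cremophor/water. Unbound plasma and brain concentrations measured at T = 1 h.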

The target in data set [5] is T1, Muscarinic acetylcholine receptor M5 (Homo sapiens, UniProt P08912).
T1 sequence (P08912 whole entry): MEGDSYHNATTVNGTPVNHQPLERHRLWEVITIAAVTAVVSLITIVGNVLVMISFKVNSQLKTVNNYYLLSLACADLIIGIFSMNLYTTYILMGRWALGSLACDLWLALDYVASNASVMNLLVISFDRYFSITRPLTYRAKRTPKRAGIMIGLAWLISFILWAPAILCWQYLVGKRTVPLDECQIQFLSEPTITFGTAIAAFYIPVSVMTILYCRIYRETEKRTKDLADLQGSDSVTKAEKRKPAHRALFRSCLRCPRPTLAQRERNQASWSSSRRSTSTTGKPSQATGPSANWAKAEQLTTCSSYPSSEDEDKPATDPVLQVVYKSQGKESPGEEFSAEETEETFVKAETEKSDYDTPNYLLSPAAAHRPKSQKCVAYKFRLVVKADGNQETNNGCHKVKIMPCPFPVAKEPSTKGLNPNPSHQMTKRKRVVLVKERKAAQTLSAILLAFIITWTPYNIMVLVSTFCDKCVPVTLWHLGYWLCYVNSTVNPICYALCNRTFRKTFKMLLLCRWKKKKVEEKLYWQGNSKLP
Description: Agonist activity at human muscarinic acetylcholine receptor M5 expressed in CHO cells assessed as increase in calcium mobilization incubated for 10 mins by Fluo-8-AM dye based FLIPR assay. The format is cell-based. In a few lines:
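Recombinant functional human M2–M5 assays, each run in agonist and PAM modes at concentrations up to 10 μM.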
On the technique in general: Calcium flux is commonly read through the fluorescence of an indicator in the cells.

For data set [6], the target named is T2, Muscarinic acetylcholine receptor M1 (Homo sapiens, UniProt P11229).
T2 sequence (P11229 whole entry): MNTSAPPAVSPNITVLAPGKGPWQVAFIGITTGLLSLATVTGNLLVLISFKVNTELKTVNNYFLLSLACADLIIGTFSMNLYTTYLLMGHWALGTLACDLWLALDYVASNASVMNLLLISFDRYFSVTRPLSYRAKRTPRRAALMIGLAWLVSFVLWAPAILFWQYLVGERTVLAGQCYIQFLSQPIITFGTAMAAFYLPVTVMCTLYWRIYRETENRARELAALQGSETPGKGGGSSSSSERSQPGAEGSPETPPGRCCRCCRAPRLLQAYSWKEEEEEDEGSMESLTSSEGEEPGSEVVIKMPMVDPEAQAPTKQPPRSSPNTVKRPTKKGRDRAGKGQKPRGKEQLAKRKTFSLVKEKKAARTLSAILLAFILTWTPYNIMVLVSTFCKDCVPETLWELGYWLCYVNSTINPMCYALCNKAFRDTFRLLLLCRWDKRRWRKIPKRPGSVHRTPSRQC
The data set can be described thus: Activity at human muscarinic acetylcholine receptor M1 expressed in CHO cells assessed as increase in calcium mobilization incubated for 10 mins by Fluo-8-AM dye based FLIPR assay. The format is cell-based.

For data set [7], the target named is T2, Muscarinic acetylcholine receptor M1. The data set can be described thus: Agonist activity at human muscarinic acetylcholine receptor M1 expressed in CHO cells assessed as increase in calcium mobilization at 13 uM incubated for 10 mins by Fluo-8-AM dye based FLIPR assay relative to control. The format is cell-based. The conditions noted are these: read-out: %max.

Data set [8] relates to Canis familiaris. The data set can be described thus: Cholinergic toxicity in dog assessed as watery stool at 5 mg/kg, po administered as single dose using shydroxypropyl cellulose/docusate sodium formulation after 0.5 to 1.3 hrs. The format is organism-based, Canis lupus familiaris. The conditions noted are these: in vivo. A digest of the protocol: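 Single-dose oral dose-escalation study, 1 dog/sex/dose. The 5 mg/kg dose was given as a nanosuspension in hydroxypropyl cellulose SL with 0.05% docusate sodium in purified water. Cholinergic clinical signs were recorded at approximate hours postdose, alongside unbound plasma Cmax.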

For data set [9], the target named is T2, Muscarinic acetylcholine receptor M1. The data set can be described thus: Agonist activity at human muscarinic acetylcholine receptor M1 expressed in CHO cells assessed as increase in calcium mobilization incubated for 10 mins by Fluo-8-AM dye based FLIPR assay. The format is cell-based. A digest of the protocol: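 M1 FLIPR calcium mobilization run in agonist mode (compound added without the EC20 ACh used in PAM mode). Top concentration 10 μM. EC50 values are geometric means of at least three experiments.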

The target is the same in data set [10]. The data set can be described thus: Displacement of [3H]PT-1284 human muscarinic acetylcholine receptor M1 expressed in CHO cell membranes after 90 mins scintillation counting method.
In data set [11] the test system is Canis familiaris. Description: Toxicity in dog assessed as unbound Cmax in plasma required to show convulsions at 15 mg/kg, po administered as single dose using spray dried dispersion formulation. The format is organism-based, Canis lupus familiaris. As to conditions: in vivo.
Data set [12] has as its system Rattus norvegicus. The data set can be described thus: Unbound Cmax in rat plasma at 45 mg/kg, po administered as single dose. The format is ADME, organism-based. The conditions noted are these: in vivo.
Data set [13] is described as follows: Clearance in rat at 0.5 mg/kg, iv administered as single bolus dose. The format is ADME, organism-based. As to conditions: in vivo. In a few lines:
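Rat, single IV bolus of 0.5 mg/kg as a solution in 20% HPBCD; observed plasma clearance.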

For data set [14], the system named is Canis familiaris. The data set can be described thus: Toxicity in dog assessed as death at 5 mg/kg, po administered as single dose using spray dried dispersion formulation after 1 day. The format is organism-based, Canis lupus familiaris. The conditions noted are these: in vivo, 24 h. A digest of the protocol:
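Single oral dose in dogs, 1/sex/dose. Spray-dried dispersion formulation: 23% drug loading with 0.5% methylcellulose and 100 mM citrate buffer. Clinical signs were recorded by hours postdose, with animals checked the next morning. Necropsy was performed.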

Data set [15] concerns Rattus norvegicus. The data set can be described thus: Toxicity in rat assessed as unbound Cmax in plasma required to show convulsions at 45 mg/kg, po administered as single dose. The conditions noted are these: in vivo. The format is organism-based.
In the next data set the test system is Brain. Description: Unbound brain concentration in amphetamine-induced hyperlocomotion C57BL/6 mouse at 1 mg/kg, sc measured after 1 hr by LC-MS/MS analysis. The format is ADME, organism-based. As to conditions: in vivo. A digest of the protocol:
as §2

Data set [16] in a line: Cholinergic toxicity in po dosed rat administered as single dose after 1 to 1.5 hrs post dose. The format is organism-based. As to conditions: in vivo. In a few lines:
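Rat single oral dose escalation, 3/sex/dose. 1 and 5 mg/kg as a 0.5% methylcellulose suspension; 15 and 45 mg/kg as a nanosuspension (1.25% w/v hydroxypropyl cellulose SL, 0.05% docusate sodium in water).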

The subject of another data set is Mus musculus. The data set can be described thus: Reversal of amphetamine-induced hyperlocomotion in C57BL/6 mouse assessed as decrease in total distance traveled at 0.3 to 3.2 mg/kg, sc pretreated for 30 mins followed by amphetamine dosing measured for 90 mins. The format is functional, organism-based. A digest of the protocol: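 C57BL/6 mice, D-amphetamine-stimulated locomotor activity. Compound at 0.32, 1 and 3.2 mg/kg sc as a solution in 10/90 Cremophor/water. Plasma and brain exposures from a satellite group (N = 2/dose) at 1 h.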

Structures are written as SMILES. Calls of active or inactive are those of the source. No cut-off for these calls is given here.

As for `Cc1cc2c(cc1Cc1ccc(-c3cocn3)cc1)C(=O)N([C@H]1CCOC[C@@H]1O)C2`, the bioavailability (usually dose-corrected exposure relative to a reference, in per cent) in data set [1] was determined as 91%. Moreover, the results for the EC50 in data set [2], in [5] and in [9] were 92 nM, more than 10000 nM and not below 5000 nM, respectively. Further, the Activity entry in the data set filed under Cavia porcellus is “Dose-dependent effect”; in the data set on Canis familiaris [8], “Toxic”; with Canis familiaris [14], “Toxic”. Also, the “Ratio EC50” value in data set [3] is on record as more than 200. Also, the Drug uptake(free) in the data set with Rattus norvegicus [4] is 460 to 760 nM; in the data set with Brain, 14 nM. The “Cp(f)” value in the data set with Plasma is reported as 46 nM. In data set [6], the Kb amounted to 3000 nM. Also, in data set [7], the Emax at 13 µM was 23%. In addition, the Ki (as a rule, a dissociation constant, usually derived from enzyme kinetics or from competition with a known ligand) in data set [10] stood at 16 nM. For the same molecule, the fCmax in the data set with Canis familiaris [11] was 1070 nM; with Rattus norvegicus [12], 2.31 to 3.83 µM; with Rattus norvegicus [15], 2310 nM. Further, the clearance (in general, the rate of elimination divided by the concentration) in data set [13] is 2.4 mL/min/kg. For the same molecule, the NOAEL (usually the highest tested level that showed no adverse finding) in data set [16] was 15 mg/kg. Moreover, the result in the data set on Mus musculus was Active.
